Two molecules from paper PMC3525873 (British Journal of Pharmacology, 2012) can be followed below.

pIC50: −log10 of the molar value.

Holding throughout (assay type): cell-based
Experiment [1] addresses CRAC currents in native RBL-2H3 cells (Rattus norvegicus, UniProt Q5M848). In words: Patch-clamp of CRAC currents in native RBL-2H3 cells. The procedure, abridged:
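Whole-cell recording of native RBL-2H3 cells at room temperature. Stores depleted passively by 20 mM EGTA in the Cs-methanesulphonate pipette solution (pH 7.2). Bath contained 20 mM CaCl2 (pH 7.4). Ramps from −90 to +90 mV over 1 s, holding +30 mV. Test compound at 3 μM, pre-incubated or applied acutely. Net current (minus basal) read at −85 mV 300 s after break-in; n ≥ 6 cells.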

Experiment [2] addresses T1, TRPC4beta (Homo sapiens, UniProt Q9UBN4).
T1 sequence (Q9UBN4 1-893 isoform Q9UBN4-2): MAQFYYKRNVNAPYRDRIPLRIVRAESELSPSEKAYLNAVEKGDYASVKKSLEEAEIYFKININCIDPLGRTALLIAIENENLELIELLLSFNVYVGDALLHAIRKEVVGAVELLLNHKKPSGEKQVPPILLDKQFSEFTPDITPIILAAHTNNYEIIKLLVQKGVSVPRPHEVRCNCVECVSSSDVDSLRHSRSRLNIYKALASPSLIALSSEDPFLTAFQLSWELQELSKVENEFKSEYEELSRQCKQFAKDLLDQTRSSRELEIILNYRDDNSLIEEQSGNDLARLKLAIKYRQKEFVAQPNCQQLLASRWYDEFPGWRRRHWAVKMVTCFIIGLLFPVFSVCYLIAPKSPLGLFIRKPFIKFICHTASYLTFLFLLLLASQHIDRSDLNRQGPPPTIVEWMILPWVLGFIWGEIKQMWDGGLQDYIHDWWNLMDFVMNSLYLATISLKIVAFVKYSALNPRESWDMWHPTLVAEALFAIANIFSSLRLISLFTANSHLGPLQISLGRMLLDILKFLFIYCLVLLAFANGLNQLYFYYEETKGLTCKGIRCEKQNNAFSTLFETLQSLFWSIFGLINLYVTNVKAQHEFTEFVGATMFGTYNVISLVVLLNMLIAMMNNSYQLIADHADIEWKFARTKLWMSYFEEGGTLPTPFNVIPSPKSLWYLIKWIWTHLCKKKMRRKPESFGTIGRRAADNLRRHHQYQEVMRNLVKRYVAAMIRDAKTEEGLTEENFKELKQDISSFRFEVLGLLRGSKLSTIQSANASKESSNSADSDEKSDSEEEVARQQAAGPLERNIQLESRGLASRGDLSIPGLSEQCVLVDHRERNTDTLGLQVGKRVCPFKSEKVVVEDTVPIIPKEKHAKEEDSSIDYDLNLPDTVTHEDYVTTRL
The experiment in a line: Fura-2 Ca2+ entry in HEK293 cells overexpressing TRPC4beta-YFP.

For experiment [3], the system named is NFAT. In words: GFP-NFAT translocation in RBL-2H3 cells. Particulars: 10 μM, thapsigargin 1 μM then 2 mM Ca2+ re-addition. In short, it runs like this: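 RBL-2H3 cells electroporated with GFP-NFAT (20 μg DNA, 300 V, 275 μF) 12–18 h beforehand, on coverslips. In nominally Ca2+-free buffer, stores depleted with 1 μM thapsigargin for 5 min, then 2 mM CaCl2 added. Test compound at 10 μM in all buffers. Basal taken before depletion. Cells fixed in paraformaldehyde with DAPI-stained nuclei. Nuclear/cytosolic GFP intensity ratio measured; ≥18 cells per condition.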

In experiment [4] the target is STIM1/Orai1-mediated SOCE (Rattus norvegicus, UniProt Q5M848). The experiment in a line: Fura-2 Ca2+ re-addition, thapsigargin-depleted native RBL-2H3 cells. In short, it runs like this:
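Native RBL-2H3 cells were loaded with 2 μM Fura-2-AM for 45 min and perfused in Ca2+-free extracellular solution at room temperature. Stores depleted with 1 μM thapsigargin for 5 min. Test compound present ≥5 min before and throughout. Ca2+ entry evoked by 2 mM Ca2+ re-addition; 340/380 nm ratio read (510 nm emission). Inhibition expressed as % of control peak entry. IC50 by 4-parameter logistic fit; 3–5 experiments, 29–80 cells.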

In experiment [5] the target is T2, TRPC5 (Homo sapiens, UniProt Q9UL62).
T2 sequence (Q9UL62 1-973): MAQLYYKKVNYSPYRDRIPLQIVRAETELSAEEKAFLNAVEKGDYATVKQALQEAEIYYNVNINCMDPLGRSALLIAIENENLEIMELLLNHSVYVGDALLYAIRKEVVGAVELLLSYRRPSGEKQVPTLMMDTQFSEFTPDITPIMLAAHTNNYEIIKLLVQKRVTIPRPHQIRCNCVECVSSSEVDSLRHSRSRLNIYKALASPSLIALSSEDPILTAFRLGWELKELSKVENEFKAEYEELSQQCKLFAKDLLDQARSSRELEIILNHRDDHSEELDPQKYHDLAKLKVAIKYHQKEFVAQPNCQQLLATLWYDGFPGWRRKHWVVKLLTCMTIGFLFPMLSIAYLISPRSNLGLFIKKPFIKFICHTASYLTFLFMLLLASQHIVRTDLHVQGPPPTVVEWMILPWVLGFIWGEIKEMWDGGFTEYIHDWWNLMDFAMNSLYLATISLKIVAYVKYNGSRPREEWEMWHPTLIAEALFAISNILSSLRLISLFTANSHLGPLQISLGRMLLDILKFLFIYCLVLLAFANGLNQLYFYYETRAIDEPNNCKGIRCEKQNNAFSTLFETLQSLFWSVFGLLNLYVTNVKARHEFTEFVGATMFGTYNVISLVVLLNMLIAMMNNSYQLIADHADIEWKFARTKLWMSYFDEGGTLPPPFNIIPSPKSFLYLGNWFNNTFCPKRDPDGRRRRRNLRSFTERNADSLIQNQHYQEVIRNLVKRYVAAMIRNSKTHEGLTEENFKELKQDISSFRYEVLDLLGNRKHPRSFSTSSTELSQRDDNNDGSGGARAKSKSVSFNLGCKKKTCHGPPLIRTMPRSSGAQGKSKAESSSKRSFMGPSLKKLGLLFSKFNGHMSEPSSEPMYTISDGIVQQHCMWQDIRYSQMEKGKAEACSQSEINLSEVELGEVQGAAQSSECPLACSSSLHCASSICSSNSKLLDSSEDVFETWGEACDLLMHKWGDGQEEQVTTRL
In words: Fura-2 Ca2+ entry in HEK293 cells overexpressing YFP-TRPC5.

Chain of STIM1/Orai1-mediated SOCE (Q5M848 whole entry, the tested form may be a part): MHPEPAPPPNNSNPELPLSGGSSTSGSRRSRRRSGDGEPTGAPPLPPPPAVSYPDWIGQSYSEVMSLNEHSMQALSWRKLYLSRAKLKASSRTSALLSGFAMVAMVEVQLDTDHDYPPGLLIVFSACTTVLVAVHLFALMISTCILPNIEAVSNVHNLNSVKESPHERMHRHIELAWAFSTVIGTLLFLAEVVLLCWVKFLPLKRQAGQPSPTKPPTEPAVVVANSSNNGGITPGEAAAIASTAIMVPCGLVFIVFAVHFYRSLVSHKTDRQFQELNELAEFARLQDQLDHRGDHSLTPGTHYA
Chain of CRAC currents in native RBL-2H3 cells (Q5M848 whole entry): as the sequence (Q5M848 whole entry, the tested form may be a part) above

With `O=C(Nc1ccc(-n2nc(C(F)(F)F)cc2C(F)(F)F)cc1)c1ccncc1F` [Pyr6, N-(4-(3,5-bis(trifluoromethyl)-1H-pyrazole-1-yl)phenyl)-3-fluoroisonicotinamide], the “Effect on CRAC Ca2+ entry-mediating conductance” value in experiment [1] (3 μM pre-incubation) is “completely inhibiting CRAC currents”. In addition, the pIC50 in experiment [2] and in experiment [5] was less than 5.00 in each case. Further, the “Effect on NFAT translocation” value in experiment [3] was “clearly inhibited NFAT translocation”. Besides, the “Higher potency in SOCE model than in TRPC3-ROCE model, orders of magnitude” value in experiment [4] (RBL-2H3 SOCE vs TRPC3 ROCE) is on record as 1.58 OM. Also, the “Higher potency in SOCE model than in TRPC3-ROCE model” value in experiment [4] (ratio of IC50 values, RBL-2H3 SOCE vs TRPC3 ROCE) came to 37 fold.

As to `Cc1ccc(S(=O)(=O)Nc2ccc(-n3nc(C(F)(F)F)cc3C(F)(F)F)cc2)cc1` [Pyr10, N-(4-(3,5-bis(trifluoromethyl)-1H-pyrazole-1-yl)phenyl)-4-methylbenzenesulfonamide], in experiment [1] (RBL-2H3, read-out: Inhibition of CRAC currents), the inhibition (as a rule, how much of the control response was suppressed) at 3 µM is roughly 50%. Also, the pIC50 in experiment [2] and in experiment [5] was less than 5.00 in each case. For the same molecule, the “Effect on NFAT translocation” value in experiment [3] is given as “failed to suppress NFAT activation significantly”. For the same molecule, in experiment [4] (3 μM), the “Reduction of Ca2+ entry (Orai-mediated)” value was found to be 30%.
